# ChEMBL document CHEMBL1123591, “Synthetic analogues of tetrahydrobiopterin with cofactor activity for aromatic amino acid hydroxylases” (1987)
# Values joined by “and” are separate entries in the source; they are usually repeats but may differ in a detail not shown here. Identical values can stand only once.
# B1: Phenylalanine-4-hydroxylase (Rattus norvegicus), P04176 (protein)
# chain: MAAVVLENGVLSRKLSDFGQETSYIEDNSNQNGAISLIFSLKEEVGALAKVLRLFEENDINLTHIESRPSRLNKDEYEFFTYLDKRTKPVLGSIIKSLRNDIGATVHELSRDKEKNTVPWFPRTIQELDRFANQILSYGAELDADHPGFKDPVYRARRKQFADIAYNYRHGQPIPRVEYTEEEKQTWGTVFRTLKALYKTHACYEHNHIFPLLEKYCGFREDNIPQLEDVSQFLQTCTGFRLRPVAGLLSSRDFLGGLAFRVFHCTQYIRHGSKPMYTPEPDICHELLGHVPLFSDRSFAQFSQEIGLASLGAPDEYIEKLATIYWFTVEFGLCKEGDSIKAYGAGLLSSFGELQYCLSDKPKLLPLELEKTACQEYSVTEFQPLYYVAESFSDAKEKVRTFAATIPRPFSVRYDPYTQRVEVLDNTQQLKILADSINSEVGILCNALQKIKS
# B2: Tryptophan 5-hydroxylase 1 (Rattus norvegicus), P09810 (protein)
# chain: MIEDNKENKDHSSERGRVTLIFSLKNEVGGLIKALKIFQENHVNLLHIESRKSKRRNSEFEIFVDCDINREQLNDIFPLLKSHTTVLSVDSPDQLPEKEDVMETVPWFPKKISDLDFCANRVLLYGSELDADHPGFKDNVYRRRRKYFAELAMNYKHGDPIPKIEFTEEEIKTWGTIFRELNKLYPTHACREYLRNLPLLSKYCGYREDNVPQLEDVSNFLKERTGFSIRPVAGYLSPRDFLSGLAFRVFHCTQYVRHSSDPLYTPEPDTCHELLGHVPLLAEPSFAQFSQEIGLASLGASEETVQKLATCYFFTVEFGLCKQDGQLRVFGAGLLSSISELRHALSGHAKVKPFDPKVACKQECLITSFQDVYFVSESFEDAKEKMREFAKTVKRPFGVKYNPYTQSIQVLRDSKSITSAMNELRHDLDVVNDALARVSRWPSV
# B3: Tyrosine 3-monooxygenase (Bos taurus), P17289 (protein)
# chain: MPTPNAASPQAKGFRRAVSELDAKQAEAIMSPRFVGRRQSLIQDARKEREKAEAAASSSESAEAAAWLERDGEAVLTLLFALPPTRPPALTRAIKVFETFEAHLHHLETRPAQPLRAGSPPLECFVRCEVPGPVVPALLSALRRVAEDVRAAGESKVLWFPRKVSELDKCHHLVTKFDPDLDLDHPGFSDQAYRQRRKLIAEIAFQYKQGDPIPHVEYTAEETATWKEVYSTLRGLYPTHACREHLEAFELLERFCGYREDRIPQLEDVSRFLKERTGFQLRPAAGLLSARDFLASLAFRVFQCTQYIRHASSPMHSPEPECCHELLGHVPMLADRTFAQFSQDIGLASLGVSDEEIEKLSTLYWFTVEFGLCKQNGEVKAYGAGLLSSYGELLHSLSEEPEIRAFDPDAAAVQPYQDQTYQPVYFVSESFSDAKDKLRSYASRIQRPFSVKFDPYTLAIDVLDSPHAIRHALDGVQDEMQALAHALNAIS
# What was measured:
# [1] = substrate: CCCCCCCCOCC1CNc2nc(N)nc(O)c2N1; assay: (§1) Tested in isolated enzyme assay for its cofactor activity against phenylalanine hydroxylase (isolated from rat liver) expressed as Michaelis-Menten constant
# Summary of the method: (§2)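 Phenylalanine hydroxylase was isolated from rat liver and purified on phenyl-Sepharose. Tyrosine formed was quantified by liquid chromatography with fluorescence detection, and velocities were expressed relative to tetrahydrobiopterin.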
# [2] = substrate: CC1(C)CNc2nc(N)nc(O)c2N1; assay: as §1; summary of the method: as §2
# [3] = substrate: CCCOCC1CNc2nc(N)nc(O)c2N1; assay: as §1; summary of the method: as §2
# [4] = substrate: CCCCOCC1CNc2nc(N)nc(O)c2N1; assay: as §1; summary of the method: as §2
# [5] = substrate: COCCOCC1CNc2nc(N)nc(O)c2N1; assay: as §1; summary of the method: as §2
# [6] = substrate: CCOCC1CNc2nc(N)nc(O)c2N1; assay: as §1; summary of the method: as §2
# [7] = substrate: CC1CNc2nc(N)[nH]c(=O)c2N1; assay: as §1; summary of the method: as §2
# [8] = substrate: CC(O)C(O)C1CNc2nc(N)nc(O)c2N1; assay: as §1; summary of the method: as §2
# [9] = substrate: CC(C)OCC1CNc2nc(N)nc(O)c2N1; assay: as §1; summary of the method: as §2
# [10] = substrate: COCC1CNc2nc(N)nc(O)c2N1; assay: as §1; summary of the method: as §2
# [11] = substrate: CCCCCCCCOCC1CNc2nc(N)nc(O)c2N1; assay: (§3) Tested in isolated enzyme assay for its cofactor activity against tryptophan hydroxylase (isolated from rat brain stem) expressed as Michaelis-Menten constant
# Summary of the method: (§4)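 The tryptophan hydroxylase source was a desalted 40000g supernatant of rat brain stem, with velocities expressed relative to tetrahydrobiopterin.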
# [12] = substrate: CCCOCC1CNc2nc(N)nc(O)c2N1; assay: as §3; summary of the method: as §4
# [13] = substrate: CCCCOCC1CNc2nc(N)nc(O)c2N1; assay: as §3; summary of the method: as §4
# [14] = substrate: CCOCC1CNc2nc(N)nc(O)c2N1; assay: as §3; summary of the method: as §4
# [15] = substrate: CC(O)C(O)C1CNc2nc(N)nc(O)c2N1; assay: as §3; summary of the method: as §4
# [16] = substrate: CC(C)OCC1CNc2nc(N)nc(O)c2N1; assay: as §3; summary of the method: as §4
# [17] = substrate: COCC1CNc2nc(N)nc(O)c2N1; assay: as §3; summary of the method: as §4
# [18] = compound: CC1CNc2nc(N)[nH]c(=O)c2N1; assay: Tested in isolated enzyme assay for its cofactor activity against tryptophan hydroxylase (isolated from rat brain stem) expressed as Michaelis-Menten constant (calculated in the presence of platinum catalyst)
# [19] = substrate: CC(C)COCC1CNc2nc(N)nc(O)c2N1; assay: (§5) Tyrosine hydroxylase (isolated from bovine adrenal medulla) cofactor activity
# Summary of the method: (§6)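 Tyrosine hydroxylase was purified from bovine adrenal medulla by partial trypsin digestion, giving a model of the high-affinity form, then ammonium sulfate fractionation. Activity was measured as release of ³H₂O from L-(3,5-³H)tyrosine, with velocities expressed relative to tetrahydrobiopterin.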
# [20] = substrate: CC(C)(C)OCC1CNc2nc(N)nc(O)c2N1; assay: as §5; summary of the method: as §6
# [21] = substrate: CCCCCCCCOCC1CNc2nc(N)nc(O)c2N1; assay: as §5; summary of the method: as §6
# [22] = substrate: CC1(C)CNc2nc(N)nc(O)c2N1; assay: as §5; summary of the method: as §6
# [23] = substrate: CCCOCC1CNc2nc(N)nc(O)c2N1; assay: as §5; summary of the method: as §6
# [24] = substrate: COCCOCC1CNc2nc(N)nc(O)c2N1; assay: as §5; summary of the method: as §6
# [25] = substrate: CCOCC1CNc2nc(N)nc(O)c2N1; assay: as §5; summary of the method: as §6
# [26] = substrate: CC1CNc2nc(N)[nH]c(=O)c2N1; assay: as §5; summary of the method: as §6
# [27] = substrate: CCCCCOCC1CNc2nc(N)nc(O)c2N1; assay: as §5; summary of the method: as §6
# [28] = substrate: CC(C)OCC1CNc2nc(N)nc(O)c2N1; assay: as §5; summary of the method: as §6
# [29] = substrate: COCC1CNc2nc(N)nc(O)c2N1; assay: as §5; summary of the method: as §6
# [30] = target: Tyrosine hydroxylase (Bos taurus); assay: Tested in isolated enzyme assay for its cofactor activity against tyrosine hydroxylase (isolated from bovine adrenal medulla) expressed as Michaelis-Menten constant
protein,measurement,setting,value
B1,Km,[1],1 µM
same,Km,[2],29 µM
same,Km,[3],16 µM
same,Km,[4],21 µM
same,Km,[5],65 µM
same,Km,[6],21 µM
same,Km,[7],21 µM
same,Km,[8],5.5 µM
same,Km,[9],9 µM
same,Km,[10],17 µM
B2,Km,[11],11 µM
same,Km,[12],92 µM
same,Km,[13],84 µM
same,Km,[14],44 µM
same,Km,[15],49 µM
same,Km,[16],129 µM
same,Km,[17],33 µM
same,Km,[18],355 µM
B3,Km,[19],80 µM
same,Km,[20],120 µM
same,Km,[21],44 µM
same,Km,[22],77 µM and 105 µM
same,Km,[23],28 µM and 22 µM
same,Km,[24],200 µM
same,Km,[25],52 µM and 23 µM
same,Km,[26],133 µM and 51 µM
same,Km,[27],65 µM
same,Km,[28],45 µM and 55 µM
same,Km,[29],84 µM
same,Km,[30],22 µM
